Here are results for 48 sequences from the EternaBench riboswitch data.

The data set concerns MS2 coat protein. Kind of data set: apparent Kd, MS2 coat protein; higher = weaker binding; RNA-MaP array; FMN 200 µM where present. In a few lines: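 Designs were transcribed by stalled E. coli RNA polymerase on Illumina sequencing-chip clusters. They were titrated with SNAP-549-labelled MS2 coat protein from 0.7 or 1.5 nM, doubling to 3 µM, in 100 mM Tris-HCl pH 7.5, 80 mM KCl, 4 mM MgCl2, BSA, DTT, yeast tRNA and Tween-20, without and then with constant ligand. The apparent Kd is the median of filtered per-cluster fits after normalisation of green signal to red-channel RNA signal and control-cluster median Fmax.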

Where [1] appears, read: designed as: OFF switch for flavin mononucleotide, no ligand.
The mark [2] stands for this setting: ligand present: flavin mononucleotide, designed as: OFF switch for flavin mononucleotide.
[3] abbreviates: designed as: ON switch for flavin mononucleotide, no ligand.
[4] abbreviates: ligand present: flavin mononucleotide, designed as: ON switch for flavin mononucleotide.

The term apparent Kd denotes the concentration giving half-maximal binding under the conditions of the assay. Take “CUCUAUCAUGUAGGAUAUGCGUGUCGAAGCUAUGCAGAAGGACAUGAGGAUCACCCAUGUCUUACUGUCUGCGGACGGACAGGG”: the “apparent Kd” value by setting is: under setting [1], 22.4 nM; under setting [2], 53.9 nM.
“AUAUUCAGAGGAUAUGCGCAUAGAUAAGACUUUUUUUCUUAACAUGAGGAUCACCCAUGUAGAAGGCUGUAAUA”: the “apparent Kd” value was 20.1 nM under setting [1] and 17.5 nM under setting [2].
Regarding “AGUUCCUCCGCAGGAUAUGUGCUCUUUACCACAUGAGGAUCACCCAUGUCAGCCUACACGGCGAGACAGAAGGGUGGUGGUGCC”, the “apparent Kd” value under setting [3] is 96 nM and the “apparent Kd” value under setting [4] worked out at 157 nM.
As to “UGUCGGAGCAGAGGAUAUUACAUGAGGAUCACCCAUGUAUGAACCAAUAGCUGCAAACAGCAAUGUAAGAAGGCUGCUCCGACA”, the “apparent Kd” value is, setting by setting: under setting [1], 12.4 nM; under setting [2], 162 nM.
The like results for “CAUAACGGCUGAGGAUAUUGAAUGUGCGUGGACAUGAGGAUCACCCAUGUUCAAGAAGGCAGCAAUUUACUUGGGUCUACCCGC” were, in that order, 40.9 nM and 309 nM.
As to “UAAACAUGAGGAUCACCCAUGUAAUGAUCGGUUGAUGAAAGUGAGGAUAUACAAAAUUUUAUGGAGUAGAAGGCACUGGGUUCU”, the “apparent Kd” value by setting is: under setting [3], 49.9 nM; under setting [4], 40.3 nM.
Turning to “UUAUUGGGACAGAAGGGCAUUUACAUGAGGAUCACCCAUGUUCAUCAUUGCAGGAUAUGUAUUACAUGAGGAUCAUCUAUGUUA”, the “apparent Kd” value reads like this: under setting [3], 259 nM; under setting [4], 36.9 nM.
Regarding “AUGUUGAGCAGUGUAUUAAGAUCACAUGAGGAUCACCCAUGUAGAAGGCACGAGCUGAUCGCUCGUGAGGAUAUACAUCACUGC”, the “apparent Kd” value under setting [1] was 10.3 nM and the “apparent Kd” value under setting [2] was determined as 110 nM.
On to “ACAAGAUCAGGAUAUACAUGAGGAUCACCCAUGUUUAUCAAAAAGGGACUUUCUUAAUGUAGAAGGGAUCUUGU”, for which the “apparent Kd” value reads like this: under setting [1], 27.5 nM; under setting [2], 83.9 nM.
For “CAUAAACAUGAGGAUCACCCAUGUGAGGAUAUGAUAUUACUAGGACGGCUGUAAUCAAUCAGAAGGCACAUCUU” the same measures were 18.5 nM and 37.5 nM.
Regarding “UUAAAUCAUGUAGGAUAUCCGAUGCGAAGCGUUGGAGAAGGACAUGAGGAUCACCCAUGUUCUAGCGUCUGAGUACAGAUGCAA”, the “apparent Kd” value by setting is: under setting [1], 30.6 nM; under setting [2], 140 nM.
Consider “GAGGCCCAAACAUGAGGAUCACCCAUGUGUUUAGUCCUCACAUAGGAUAUCCACACGAGAAGUGUGGAGAAGGAUGAGGGCGUC”, for which the “apparent Kd” value is, setting by setting: under setting [1], 49 nM; under setting [2], 101 nM.
For “AAAGGACAUGAGGAUCACCCAUGUCAGGAUAUCGCUUUAGGACAUACCCAUUAACCUGCGAGAAGGGACGGUGA”, the “apparent Kd” value runs as follows: under setting [1], 32.8 nM; under setting [2], 44.6 nM.
Take “GUUAUUAUUAGUUCAUACUAUAAGAUAGAAGGUGAAUAAUUGACAUGAGGAUCACCCAUGUAAUUCAAGGAUAUGUAGAUACUC”: the “apparent Kd” value reads like this: under setting [3], 32 nM; under setting [4], 17.6 nM.
“UGUCAUAUAUAGAAGGGUAGUAGGGAUUUACAUGAGGAUCACCCAUGUAUUAUAGGAUAUGUGUAUAGUUUUUAUUCAAGUUUA”: the “apparent Kd” value was 24.7 nM under setting [1] and 18.8 nM under setting [2].
Regarding “AAACAUGUCCGAGGAUAUCUGGAAACAUUUUCAAGAGAAGGCGGACAUGAGGAUCACCCAUGUCUCUCCUCAUCAACUAUAAAU”, the “apparent Kd” value came to 8.24 nM under setting [1] and 60.6 nM under setting [2].
For “CGUGGACUAGGAUAUUUACGAGGCUACAUGAGGAUCACCCAUGUGUUCUCGAGUACCAUGAAAGAAGGAGUAGCGA” the same measures were 12.6 nM and 14 nM.
As for “AACGCGUCAGGAUAUAGCGUAAUUUAGGUAGUACGACCAUACUAGAAGGGACAUGAGGAUCACCCAUGUGGGUA”, the “apparent Kd” value is, setting by setting: under setting [1], 212 nM; under setting [2], 118 nM.
The like results for “GGAUGACACAGUCAUCCAAUACGAACAUGAGGAUCACCCAUGUAGGAUAUGCUACUCAAAGAGUAGCAGAAGGACAUGUGCCUU” were, in that order, 39.1 nM and 257 nM.
The like results for “AAAAAACAUGAGGAUCACCCAUGUGAGGAUAUCAGUAUUCAGUCCUCGGAUUGAGUACUGAGAAGGCACAUAAA” were, in that order, 51.5 nM and 94.2 nM.
Take “UUAUUAUGUGUAGGAUAUGCAUAUUACUAUUAUGCAGAAGGACAUGAGGAUCACCCAUGUAUAUUAUUAUUAUAUAUUAUAUAU”: the “apparent Kd” value was found to be 14.9 nM under setting [1] and 22.4 nM under setting [2].
“UUUGUGUCAGGAUAUGAGUCGUAGAACAAUAGUACUACGUCUCAGAAGGGACAUGAGGAUCACCCAUGUGCCUC”: the “apparent Kd” value under setting [1] was determined as 35.4 nM and the “apparent Kd” value under setting [2] amounted to 281 nM.
The like results for “AUCAGCUCGUCAGGAUAUAGGUCACUGCGUCAGCAGUGUGGUAAGAUCACAUGAGGAUCACCCAUGUAGAAGGGACGAGCUGAU” were, in that order, 17.3 nM and 59.5 nM.
Turning to “GUCUUCCUAGGAUAUACAUGAGGAUCACCCAUGUACAGUUUCGUCAAAGGAUACUCGCGUAGAAGGAGGUGGAU”, the “apparent Kd” value under setting [1] came out at 26 nM and the “apparent Kd” value under setting [2] was 50.7 nM.
For “CUCCUGCGAGGAUAUACAUAGUGACGUCUGUUUGGUCUUAAACAUGAGGAUCACCCAUGUAGAAGGUGCGUCAC”, the “apparent Kd” value was 17.5 nM under setting [1] and 16.9 nM under setting [2].
With “GCGCAGUCAGGAUAUGCCGCUGGCGAUCACCGUGGGCAAAGGCAGAAGGGACAUGAGGAUCACCCAUGUGGCGC”, the “apparent Kd” value was found to be 72.1 nM under setting [1] and 32.9 nM under setting [2].
The like results for “CUAUUGUGAGGAUAUCAGUAGUAGAACAAUAGUACUACUACUGAGAAGGCACAUGAGGAUCACCCAUGUUCCUC” were, in that order, 61.1 nM and 406 nM.
For the sequence “CAGCGAAAGCUGAAUCUGUAGAGAGAGGAUAUACAAGAAUAAAUCCAUACAUGAGGAUCACCCAUGUAGAAGGCUCUCUACAGU”, the “apparent Kd” value by setting is: under setting [1], 7.41 nM; under setting [2], 26.6 nM.
“UUAAAUCAUGUAGGAUAUGCAUGGCGAAGCUACGCAGAAGGACAUGAGGAUCACCCAUGUGCUAGCUACCGAGUUCGGUGGCAA”: the “apparent Kd” value by setting is: under setting [1], 71.3 nM; under setting [2], 283 nM.
Take “GGUACCAUCACAGGAUAUGCUUUCCUUUGGGAAGCAGAAGGGUGUAACAUGAGGAUCACCCAUGUGGUGCCCGGGCGUGAGCCC”: the “apparent Kd” value by setting is: under setting [3], 120 nM; under setting [4], 15.9 nM.
Consider “CGCUGUCAUGCAGGAUAUGCAUUGGAUUACAAUGCAGAAGGGCGAUUACAUGAGGAUCACCCAUGUGUAGACAGUGAAGAAGAC”, for which the “apparent Kd” value under setting [3] is 167 nM and the “apparent Kd” value under setting [4] came out at 11.9 nM.
In the case of “AGGUGCACAGGAUAUACAUGAGGAUCACCCAUGUGCCAACUGUGCGCUGGUCCUUUAUGUAGAAGGGUGCGUCC”, the “apparent Kd” value runs as follows: under setting [1], 22.1 nM; under setting [2], 15.8 nM.
Turning to “AAGACCAGAGGAUAUCAGACGCGGCACAUGAGGAUCACCCAUGUAUUCCCGUCUGCCGACUGAGAAGGUUGGAAAG”, the “apparent Kd” value is, setting by setting: under setting [1], 12.5 nM; under setting [2], 17 nM.
In the case of “GGAAAACAUGAGGAUCACCCAUGUGAGGAUAUCGAUGUCCAAAAAGAGGUGCGGGACUCGAGAAGGCACUUGGA”, the “apparent Kd” value by setting is: under setting [1], 55.1 nM; under setting [2], 54 nM.
As to “GGAACGCUUGACAUGAGGAUCACCCAUGUUAGAUUGUUAUGUCAGGAUAUAGUCUAGAAACUAGACUAGAAGGGAUAUGUUUCU”, the “apparent Kd” value worked out at 428 nM under setting [3] and 87.7 nM under setting [4].
As for “AAAUGCUUGUCGAUGCUCGACAUGAGGAUCACCCAUGUAUAGCAGGAUAUGCAGAACUGACUCGUGCAGAAGGGCUAUACCUAA”, the “apparent Kd” value runs as follows: under setting [1], 23.2 nM; under setting [2], 69.6 nM.
Regarding “AGGGCAACAGGAUAUCAUACAAUCUACAUGAGGAUCACCCAUGUGCCUCUUUUCAUACUGUGAGAAGGGUUGUCGG”, the “apparent Kd” value runs as follows: under setting [1], 64.8 nM; under setting [2], 63.8 nM.
On to “GGUACUCAAAGAGUACUUGGUCGAACAUGAGGAUCACCCAUGUAGGAUAUGCGAAGCAAGAAGUAGCAGAAGGGCAUGUGCAGC”, for which the “apparent Kd” value is, setting by setting: under setting [1], 17.7 nM; under setting [2], 16.1 nM.
The like results for “UUGCCACAUGAGGAUCACCCAUGUGAGGAUAUGGCCUGUUUGGCGUGAGCUGGUUCUGUCAGAAGGCGCGUGGG” were, in that order, 45.9 nM and 51.3 nM.
As for “GUGCAUGUGCGAACUAACCCACAUGAGGAUCACCCAUGUAGGAGAAGGGUCCGGAGGUGCCGUGGACAGGAUAUCCUACGCCUG”, the “apparent Kd” value reads like this: under setting [1], 23.2 nM; under setting [2], 30.9 nM.
As for “GCGUGAAAUGUAGGAUAUGACACAGGAAACUGGUCAGAAGGACAUGAGGAUCACCCAUGUAAUAAGUUCAAGAAUAACACAUGC”, the “apparent Kd” value runs as follows: under setting [1], 33.1 nM; under setting [2], 75.5 nM.
For “GUCAGCUCGUGAGGAUAUACAACACUGCUUCGUCAGUGUAUUAAGAUCACAUGAGGAUCACCCAUGUAGAAGGCACGAGCUGAU” the same measures were 12.2 nM and 211 nM.
With “GGGUUGUGAGGAUAUUAGUUGUACGUCAAUAGACGUAUAAGUGAGAAGGCACAUGAGGAUCACCCAUGUUCCUG”, the “apparent Kd” value by setting is: under setting [1], 20.8 nM; under setting [2], 80.1 nM.
On to “UUGGACGUCGUAUGAUAUGUAGGAUAUUCCUACAUGAGGAUCACCCAUGUUGACAUGGAAGAAGGACAGAAGGACGAUGUCCAU”, for which the “apparent Kd” value is, setting by setting: under setting [3], 192 nM; under setting [4], 6.74 nM.
In the case of “AGAAUAAACCAGAAGGCGUAGAUACAUGAGGAUCACCCAUGUAUACUUGCGAGGAUAUGGAUGAUUCAAGUGCGUUUCGUAGCA”, the “apparent Kd” value amounted to 6.06 nM under setting [3] and 4.23 nM under setting [4].
For “UUUGUACAUGAGGAUCACCCAUGUCAGGAUAUGUCAUCGCCGUCCGACGGCCGGCGUCACAGAAGGGACAUGCA”, the “apparent Kd” value runs as follows: under setting [1], 27.8 nM; under setting [2], 78.1 nM.
The like results for “CCGGAAUCCUAGGAUAUGCUAGACGAGAGUCUAGCAGAAGGAGGAACAUGAGGAUCACCCAUGUGUCCUACCGG” were, in that order, 17.7 nM and 21 nM.
On to “AAGAAACAUGAGGAUCACCCAUGUAAGAUAAACACAGGAUAUGCGAAAAGAAACAAAGAAGCAGAAGGGUGAAGAA”, for which the “apparent Kd” value under setting [3] worked out at 68.2 nM and the “apparent Kd” value under setting [4] was found to be 19.7 nM.
